# The source made the active and inactive calls.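 The calls were made as follows: active = efflux reduced below the neutral control level, like a known efflux blocker; inactive = efflux raised or left unchanged.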
# Assay: SR-BI-mediated cholesterol efflux to HDL inhibition, dose response, mechanism study for SR-BI HDL uptake inhibitor project, ldlA[mSR-BI] cells, [3H]cholesterol, dry powder (AID 602152)
# Conditions: [3H]cholesterol efflux to HDL, LSC; at 25 µM (top of the series)
# How it was run: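 Assay system: ldlA[mSR-BI] cells, mouse SR-BI expressing; Reagent: HDL, 100 µg/mL; Times: 2-day label, 24 h equilibration, 1 h compound, 2 h efflux; Measured by: liquid scintillation counting of 3H in medium and cells.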
row,Compound,"efflux, percent of neutral control"
1,COCC(=O)N1CCc2cc(-c3csc(NC(=O)c4cc(OC)cc(OC)c4)n3)ccc21,9.23% (active)
2,C[C@H](C(=O)NC1CCCC1)N(C(=O)Cn1nnc(-c2ccc3c(c2)OCO3)n1)C1CCCCC1,6.75% (active)

# Reference: PubChem BioAssay AID602152 (Broad Institute, 2011)
